Data taken from ChEMBL document CHEMBL3124924, “Bifunctional ethyl 2-amino-4-methylthiazole-5-carboxylate derivatives: synthesis and in vitro biological evaluation as antimicrobial and anticancer agents” (2014).
In brackets after ≈: the same amount, converted by molar mass. Activity calls are given as the source filed them. No cut-off for these calls is given here.

Key:
[1] = tested on: Candida albicans; experiment: Antifungal activity against Candida albicans ATCC 10231 assessed as growth inhibition after 48 hrs by two-fold serial dilution assay; type: functional; conditions: ATCC 10231, 48 h
Summary of the method: (§1)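 Twofold serial broth dilution run on compounds giving inhibition zones of 13 mm or more. Organisms pre-grown in suitable broth at 37 °C, 24 h for bacteria and 48 h for fungi. Dilution series 200, 100, 50, 25, 12.5, 6.25. Each 5 mL tube inoculated with 0.1 mL and incubated 37 °C for 48 h. Tubes scored for presence or absence of growth.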

[2] = tested on: Pseudomonas aeruginosa; experiment: Antibacterial activity against Pseudomonas aeruginosa ATCC 27853 assessed as growth inhibition after 48 hrs by two-fold serial dilution assay; type: functional; summary of the method: as §1
[3] = tested on: Escherichia coli; experiment: Antibacterial activity against Escherichia coli ATCC 25922 assessed as growth inhibition after 48 hrs by two-fold serial dilution assay; type: functional; summary of the method: as §1
[4] = tested on: Bacillus spizizenii; experiment: Antibacterial activity against Bacillus subtilis ATCC 6633 assessed as growth inhibition after 48 hrs by two-fold serial dilution assay; type: functional; summary of the method: as §1
[5] = tested on: Staphylococcus aureus; experiment: Antibacterial activity against Staphylococcus aureus ATCC 6538 assessed as growth inhibition after 48 hrs by two-fold serial dilution assay; type: functional; summary of the method: as §1
[6] = tested on: Staphylococcus aureus; experiment: Antibacterial activity against Staphylococcus aureus ATCC 6538 assessed as growth inhibition at 1 mg/mL after 24 hrs by agar-cup diffusion method; type: functional; conditions: ATCC 6538, 24 h, read-out: DIZ
Summary of the method: (§2)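 Agar-cup diffusion: 1 mL of 6 h broth culture seeded per 100 mL molten sterile agar at 45 °C and poured into plates. 8 mm cups cut, each filled with 0.1 mL of 1 mg/mL test solution. Incubated 37 °C for 24 h, 48 h for C. albicans. DMSO control per organism. Inhibition zone diameter in mm, mean of three measurements.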

[7] = tested on: Bacillus spizizenii; experiment: Bactericidal activity against Bacillus subtilis ATCC 6633 after 18 hrs; type: functional; conditions: ATCC 6633, 18 h
Summary of the method: (§3)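 Continuation of the broth-dilution MIC test. A loopful from each tube without visible growth spread on a quarter of a Mueller-Hinton agar plate and incubated 18 h. Lowest concentration giving no growth on subculture taken as the MBC.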

[8] = tested on: Pseudomonas aeruginosa; experiment: Bactericidal activity against Pseudomonas aeruginosa ATCC 27853 after 18 hrs; type: functional; conditions: ATCC 27853, 18 h; summary of the method: as §3
[9] = tested on: Aspergillus niger; experiment: Antifungal activity against Aspergillus niger assessed as growth inhibition at 1 mg/mL after 24 hrs by agar-cup diffusion method; type: functional, organism-based; summary of the method: as §2
[10] = tested on: Escherichia coli; experiment: Antibacterial activity against Escherichia coli ATCC 25922 assessed as growth inhibition at 1 mg/mL after 24 hrs by agar-cup diffusion method; type: functional; conditions: ATCC 25922, 24 h, read-out: DIZ; summary of the method: as §2
[11] = tested on: Pseudomonas aeruginosa; experiment: Antibacterial activity against Pseudomonas aeruginosa ATCC 27853 assessed as growth inhibition at 1 mg/mL after 24 hrs by agar-cup diffusion method; type: functional; conditions: ATCC 27853, 24 h, read-out: DIZ; summary of the method: as §2
[12] = tested on: Staphylococcus aureus; experiment: Bactericidal activity against Staphylococcus aureus ATCC 6538 after 18 hrs; type: functional; conditions: ATCC 6538, 18 h; summary of the method: as §3
[13] = tested on: Bacillus spizizenii; experiment: Antibacterial activity against Bacillus subtilis ATCC 6633 assessed as growth inhibition at 1 mg/mL after 24 hrs by agar-cup diffusion method; type: functional; conditions: ATCC 6633, 24 h, read-out: DIZ; summary of the method: as §2
[14] = tested on: Escherichia coli; experiment: Bactericidal activity against Escherichia coli ATCC 25922 after 18 hrs; type: functional; conditions: ATCC 25922, 18 h; summary of the method: as §3
[15] = tested on: Candida albicans; experiment: Antifungal activity against Candida albicans ATCC 10231 assessed as growth inhibition at 1 mg/mL after 48 hrs by agar-cup diffusion method; type: functional; conditions: ATCC 10231, 48 h, read-out: DIZ; summary of the method: as §2

Row | Compound | MIC [1] [µg/mL] | MIC [2] [µg/mL] | MIC [3] [µg/mL] | MIC [4] [µg/mL] | MIC [5] [µg/mL] | zone of inhibition at 1000 µg/mL [6] [mm] | MIC ([2]; ATCC 27853, 48 h) [µg/mL] | MBC [7] [µg/mL] | MIC ([3]; ATCC 25922, 48 h) [µg/mL] | MBC [8] [µg/mL] | MIC ([4]; ATCC 6633, 48 h) [µg/mL] | growth inhibition (GI) [9] | zone of inhibition at 1000 µg/mL [10] [mm] | zone of inhibition at 1000 µg/mL [11] [mm] | MIC ([5]; ATCC 6538, 48 h) [µg/mL] | MBC [12] [µg/mL] | zone of inhibition at 1000 µg/mL [13] [mm] | MBC [14] [µg/mL] | zone of inhibition at 1000 µg/mL [15] [mm]
1 | C[C@@H]1[C@H](O)[C@@H](C)/C=C/C=C/C=C/C=C/C=C/C=C/C=C/[C@H](O[C@@H]2O[C@H](C)[C@@H](O)[C@H](N)[C@@H]2O)C[C@@H]2O[C@](O)(C[C@@H](O)C[C@@H](O)[C@H](O)CC[C@@H](O)C[C@@H](O)CC(=O)O[C@H]1C)C[C@H](O)[C@H]2C(=O)O [AMPHOTERICIN B] | 1.56 (≈ 1.69 µM) |  |  |  |  |  |  |  |  |  |  |  |  |  |  |  |  |  | 
2 | GENTAMICIN |  | 12.5 | 3.12 | 12.5 | 3.12 |  |  |  |  |  |  |  |  |  |  |  |  |  | 
3 | CCOC(=O)c1sc(NC(=S)Nc2ccc(C)cc2)nc1C |  |  |  |  |  | > 13 | 100 (≈ 298 µM) | 100 (≈ 298 µM) | 50 (≈ 149 µM) | 200 (≈ 596 µM) | 100 (≈ 298 µM) | inactive | > 13 | > 13 | 50 (≈ 149 µM) | 50 (≈ 149 µM) | > 13 | 100 (≈ 298 µM) | > 13
4 | CCOC(=O)c1sc(NC=O)nc1C |  |  |  |  |  | > 13 |  | 200 (≈ 934 µM) |  |  | 100 (≈ 467 µM) | inactive | > 13 | > 13 | 100 (≈ 467 µM) | 200 (≈ 934 µM) | > 13 |  | > 13
5 | Cc1nc(NC(=S)NC2CCCCC2)sc1C(=O)NN |  |  |  |  |  | > 13 | 100 (≈ 319 µM) | 100 (≈ 319 µM) | 50 (≈ 160 µM) | 200 (≈ 638 µM) | 100 (≈ 319 µM) | inactive | > 13 | > 13 | 100 (≈ 319 µM) | 100 (≈ 319 µM) | > 13 | 100 (≈ 319 µM) | > 13
6 | CCOC(=O)c1sc(NC(=S)NC2CCCCC2)nc1C |  |  |  |  |  | > 13 |  | 200 (≈ 611 µM) | 50 (≈ 153 µM) |  | 100 (≈ 305 µM) | inactive | > 13 | > 13 | 50 (≈ 153 µM) | 100 (≈ 305 µM) | > 13 | 100 (≈ 305 µM) | > 13
7 | CCOC(=O)c1sc(/N=C/c2cccs2)nc1C |  |  |  |  |  | > 13 |  | 200 (≈ 713 µM) | 50 (≈ 178 µM) |  | 100 (≈ 357 µM) | inactive | > 13 | > 13 | 100 (≈ 357 µM) | 200 (≈ 713 µM) | > 13 | 100 (≈ 357 µM) | > 13
8 | CCOC(=O)c1sc(/N=C/c2ccco2)nc1C |  |  |  |  |  | > 13 |  | 200 (≈ 757 µM) | 25 (≈ 94.6 µM) |  | 100 (≈ 378 µM) | inactive | > 13 | > 13 | 50 (≈ 189 µM) | 100 (≈ 378 µM) | > 13 | 50 (≈ 189 µM) | > 13
9 | Cc1nc(NC(=S)Nc2ccccc2)sc1C(=O)NN |  |  |  |  |  | > 13 |  | 200 (≈ 651 µM) | 100 (≈ 325 µM) |  | 100 (≈ 325 µM) | inactive | > 13 | > 13 | 50 (≈ 163 µM) | 100 (≈ 325 µM) | > 13 | 100 (≈ 325 µM) | > 13
10 | Clc1ccccc1C(c1ccccc1)(c1ccccc1)n1ccnc1 [CLOTRIMAZOLE] | 6.25 (≈ 18.1 µM) |  |  |  |  |  |  |  |  |  |  |  |  |  |  |  |  |  | 
11 | CC1(C)S[C@@H]2[C@H](NC(=O)[C@H](N)c3ccccc3)C(=O)N2[C@H]1C(=O)O.O.O.O [AMPICILLIN TRIHYDRATE] |  |  |  |  |  |  | 12.5 |  | 6.25 |  | 12.5 |  |  |  | 6.25 |  |  |  | 
